Measured values from ChEMBL document CHEMBL2029204, “Latent hit series hidden in high-throughput screening data” (J Med Chem, 2012).
Active and inactive are the calls of the source. No cut-off for these calls is given here.

Experiments:
Nucleic Acid [1] = test: Agonist activity at ECMV genomic RNA internal ribosomal entry site in human HuH7 cells after 24 hrs by firefly luciferase reporter gene assay; type: functional, cell-based; conditions: Encephalomyocarditis virus; Huh-7
How it was run: (§1)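 Cells carry a bicistronic construct (Neo translated cap-dependently, firefly luciferase under EMCV IRES) and are grown with Geneticin. After 24 h with or without compound, resazurin viability is read first, then cells are lysed and luciferase is quantified (Steady-Glo). Dose response uses eight concentrations from 0 to 10 μM in quadruplicate. Normalization: DMSO 0%, 500 μM benzalkonium chloride −100%. Values reported are AC50, absolute AC50 (activity at −50% for antagonists, 50% for agonists) and Amax (activity at highest concentration).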

Huh-7 = test: Cytotoxicity against human HuH7 cells after 24 hrs by resazurin reduction assay; type: cell-based; conditions: huh-7, 24 h
How it was run: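 Same multiplexed wells as the luciferase readout: cells with the Neo/EMCV-IRES-Fluc construct under Geneticin, exposed to compound for 24 h, then viability is read by non-invasive resazurin reduction before lysis. Eight concentrations from 0 to 10 μM, in quadruplicate. Activity is normalized to DMSO (0%) and 500 μM benzalkonium chloride (−100%).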

Nucleic Acid [2] = test: Agonist activity at ECMV genomic RNA internal ribosomal entry site in human HuH7 cells assessed as activity measured at the highest concentration after 24 hrs by firefly luciferase reporter gene assay relative to control; type: functional, cell-based; conditions: Encephalomyocarditis virus; Huh-7; how it was run: as §1
Nucleic Acid [3] = test: Antagonist activity at ECMV genomic RNA internal ribosomal entry site in human HuH7 cells after 24 hrs by firefly luciferase reporter gene assay relative to control; type: functional, cell-based; conditions: Encephalomyocarditis virus; Huh-7; how it was run: as §1
Nucleic Acid [4] = test: Antagonist activity at ECMV genomic RNA internal ribosomal entry site in human HuH7 cells after 24 hrs by firefly luciferase reporter gene assay; type: functional, cell-based; conditions: Encephalomyocarditis virus; Huh-7; how it was run: as §1

COCCn1c(NC(COC)c2ccc(OC)c(OC)c2)nc2c1c(=O)n(C)c(=O)n2C (configuration not stated)
Activity (Nucleic Acid [1]): inactive | Activity (Huh-7): Non-toxic | Activity (Nucleic Acid [2]): 0.53

CCc1cc2cc3c(=O)n4c(nc3cc2s1)-c1[nH]c2ccc(OC)cc2c1CC4
Activity (Nucleic Acid [1]): 0.35 µM | Activity (Huh-7): Non-toxic | Activity (Nucleic Acid [2]): 33.5

COc1ccc2[nH]c3c(c2c1)CCn1c-3nc2cc3sc4c(c3cc2c1=O)CCCCCC4
Activity (Nucleic Acid [1]): 2.16 µM | Activity (Huh-7): Non-toxic | Activity (Nucleic Acid [2]): 26.2

COc1ccccc1N1CCN(CC(O)COc2ccc(-c3cc(C#N)c(=O)[nH]c3C)cc2)CC1 (configuration not stated) [SATERINONE]
Activity (Nucleic Acid [3]): 172 | Activity (Huh-7): Non-toxic | Activity (Nucleic Acid [4]): 5.46 µM

COc1ccc(OCC(O)CN2CCN(c3ccccc3OC)CC2)c(C(C)(C)C)c1 (configuration not stated)
Activity (Nucleic Acid [3]): -42 | Activity (Huh-7): Non-toxic | Activity (Nucleic Acid [4]): 3.08 µM

COc1ccccc1N1CCN(CC(O)COc2cccc3ccccc23)CC1 (configuration not stated) [NAFTOPIDIL]
Activity (Nucleic Acid [3]): -34 | Activity (Huh-7): Non-toxic | Activity (Nucleic Acid [4]): 1.48 µM

COc1ccc2[nH]c3c(c2c1)CCn1c-3nc2cc3sc4c(c3cc2c1=O)CCCC4
Activity (Nucleic Acid [1]): inactive | Activity (Huh-7): Non-toxic | Activity (Nucleic Acid [2]): -7.44

O=c1c2ccccc2nc2n1CCc1c-2[nH]c2ccccc12 [RUTAECARPINE]
Activity (Nucleic Acid [1]): 27.6 µM | Activity (Huh-7): Non-toxic | Activity (Nucleic Acid [2]): 1030

COCCn1c(NC(CO)c2ccc(OC)c(OC)c2)nc2c1c(=O)n(C)c(=O)n2C (configuration not stated)
Activity (Nucleic Acid [1]): 42.8 µM | Activity (Huh-7): Non-toxic | Activity (Nucleic Acid [2]): 346
